The first assay concerns the target Gag-Pol polyprotein (Rous sarcoma virus (strain Prague C) (RSV-PrC), UniProt P03354). The assay can be described thus: Inhibition of rous sarcoma virus (RSV) Integrase. An outline of the steps: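 His-tagged RSV integrase catalytic core expressed in E. coli BL21(DE3) (IPTG 1 mM, 3 h, 37 °C) and purified on Ni-NTA. Disintegration assay used 0.5 pmol 5′-32P-labeled annealed DRSV oligonucleotide with 2 pmol core in Tris buffer pH 7.2 for 1 h at 37 °C. Products were resolved on a 15% denaturing polyacrylamide gel and quantified by phosphorimager. IC50 is the concentration halving activity.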
Chain of Gag-Pol polyprotein (P03354 1281-1567 limits assumed): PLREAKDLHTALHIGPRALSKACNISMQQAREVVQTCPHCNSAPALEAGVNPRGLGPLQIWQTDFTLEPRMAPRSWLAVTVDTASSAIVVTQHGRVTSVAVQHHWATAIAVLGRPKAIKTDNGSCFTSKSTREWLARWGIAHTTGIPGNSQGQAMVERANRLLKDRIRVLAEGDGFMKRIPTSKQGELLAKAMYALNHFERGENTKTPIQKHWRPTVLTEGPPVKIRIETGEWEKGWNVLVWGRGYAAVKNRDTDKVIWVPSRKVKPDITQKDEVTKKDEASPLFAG
Chain of Human immunodeficiency virus type 1 integrase (Q7ZJM1 whole entry): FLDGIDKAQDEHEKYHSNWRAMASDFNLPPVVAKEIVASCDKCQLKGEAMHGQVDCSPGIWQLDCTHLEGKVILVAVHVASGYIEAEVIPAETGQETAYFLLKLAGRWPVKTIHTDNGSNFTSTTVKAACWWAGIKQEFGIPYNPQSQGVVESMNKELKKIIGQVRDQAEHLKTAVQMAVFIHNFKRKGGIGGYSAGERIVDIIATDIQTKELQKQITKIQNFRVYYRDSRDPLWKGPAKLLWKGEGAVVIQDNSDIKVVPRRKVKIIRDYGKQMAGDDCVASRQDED
In general, IC50 refers to the midpoint of a concentration-inhibition curve. Read a low IC50 as higher potency. For the compound `CC(=O)Oc1cccc2ccc(/C=C/c3ccccc3)nc12`, the IC50 is > 100 µM. Same read-out and setting: the value for `O=C(O)c1ccc2ccc(/C=C/c3ccc(O)cc3O)nc2c1O` was 38.3 µM. The same measure, in the same setting: the value for `O=C(O)c1ccc2ccc(/C=C/c3cc(O)c(O)c(O)c3)nc2c1O` was 2.1 µM. On to `O=C(O)c1ccc2ccc(/C=C/c3ccc(O)c(O)c3)nc2c1O`, for which the midpoint of inhibition, the IC50, lay at 2.3 µM. `O=C(O)c1ccc2ccc(/C=C/c3ccccc3)nc2c1O` returned an IC50 of 10.3 µM. The same measure, in the same setting: the result for `Cc1ccc2cccc(OC(=O)/C=C/c3ccc(O)c(O)c3)c2n1` reads > 100 µM; that for `O=C(O)c1ccc2ccc(/C=C/c3ccc(O)cc3)nc2c1O`, 20.9 µM. Turning to `Oc1ccc(/C=C/c2ccc3cccc(O)c3n2)cc1O`, the IC50 worked out at 65.1 µM. Turning to `Nc1cccc2ccc(/C=C/c3ccc(O)c(O)c3)nc12`, the IC50 is > 100 µM. On the same count and under the same terms, the value for `CC(=O)Oc1ccc(/C=C/c2ccc3cccc(OC(C)=O)c3n2)cc1OC(C)=O` was > 100 µM; that for `N#Cc1ccc2ccc(/C=C/c3ccc(O)c(O)c3)nc2c1O` was 38 µM; that for `O=C(O)c1cc(/C=C/c2ccc3ccc(C(=O)O)c(O)c3n2)ccc1O` was 7.4 µM. The same measure, in the same setting: the result for `Oc1cccc2ccc(/C=C/c3ccccc3)nc12` reads > 100 µM. On the same count and under the same terms, the result for `O=[N+]([O-])c1cccc2ccc(/C=C/c3ccc(O)c(O)c3)nc12` reads > 100 µM.

The target of the next assay is Human immunodeficiency virus type 1 integrase (Human immunodeficiency virus 1, UniProt Q7ZJM1). The assay can be described thus: Inhibition of human immunodeficiency virus-1 (HIV-1) integrase. An outline of the steps:
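Disintegration assay with His-tagged HIV-1 integrase catalytic core, expressed in E. coli BL21(DE3) and Ni-NTA purified. Substrate was 0.5 pmol of 5′-32P-labelled, self-annealed DHIV oligonucleotide, reacted with 2 pmol core in Tris buffer pH 7.2 for 1 h at 37 °C. Products were resolved on 15% denaturing polyacrylamide gel and quantified by phosphorimaging. IC50 is the drug concentration halving enzyme activity.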
As to `O=C(O)c1ccc2ccc(/C=C/c3ccc(O)cc3O)nc2c1O`, the IC50 was found to be 2.5 µM.

Source of the values: ChEMBL document CHEMBL1133692, “Modeling of the inhibition of retroviral integrases by styrylquinoline derivatives” (J Med Chem, 2000).
